The values that follow come from ChEMBL document CHEMBL4819012, “Discovery of novel 2-aryl-3-sulfonamido-pyridines (HoAns) as microtubule polymerization inhibitors with potent antitumor activities” (Eur J Med Chem, 2021).

Active and inactive are the calls of the source. The calls are words filed in the database; no cut-off is given here.

Experiment [1] has as its system PANC-1. Kind of experiment: Induction of cell cycle arrest in human PANC-1 cells assessed as accumulation of cells in S phase at 1 uM measured after 24 hrs by PI staining based flow cytometry method (reference value: 65%). The experiment is classed as functional. For orientation: A flow cytometer gives signals particle by particle.
Experiment [2] has as its system RKO. Kind of experiment: Induction of apoptosis in human RKO cells assessed as increase in Bax expression at 0.5 to 1 uM measured after 24 hrs by western blot assay. The class given is functional, cell-based. Particulars: dose 0.5-1 µM. The gist of the method:
(§1)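 RKO or SW620 cells at 4×10^5–5×10^5 per well treated with 0.5 and 1 µM for 24 h; lysed in SDS loading buffer, boiled, SDS-PAGE, PVDF transfer; probed with anti-Bax or anti-cleaved PARP (1:1000) overnight at 4 °C, HRP secondary, ECL detection; β-actin control.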
(In general: Immunoblotting shows a protein as a band on a membrane.)

For experiment [3], the system named is HUVEC. Kind of experiment: Cytotoxicity against human HUVEC cells assessed as inhibition of cell proliferation measured after 24 hrs by MTS assay. The experiment is classed as cell-based. The gist of the method:
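HUVECs exposed to graded concentrations for 24 h; viability read by MTS assay; IC50 reported as mean ± SD.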
In general terms: Formazan colour is commonly taken as a measure of viable cells.

Experiment [4] has as its system SW-620. Kind of experiment: Induction of apoptosis in human SW-620 cells assessed as increase in ROS levels at 0.5 uM measured after 24 hrs by DCFH-DA staining based flow cytometry method relative to control. The experiment is classed as functional. The method, boiled down: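 Cells at 5×10^5 per well exposed to 0.25 or 0.5 µM for 24 h, then loaded with 5 µM DCFH-DA in serum-free medium 30 min at 37 °C; washed, harvested, read by flow cytometry (ex 488/em 525 nm). ROS given as ratio of treated to control; at least three experiments.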

The subject of experiment [5] is SW-620. Kind of experiment: Induction of apoptosis in human SW-620 cells assessed as increase in Bax expression at 0.5 to 1 uM measured after 24 hrs by western blot assay. The class given is functional, cell-based. Particulars: dose 0.5-1 µM. The method, boiled down:
as §1

The subject of another experiment is SGC-7901. Kind of experiment: Antiproliferative activity against human SGC-7901 cells assessed as cell viability measured after 72 hrs by MTS method. The class given is functional, cell-based. As to conditions: SGC-7901, 72 h. The gist of the method: (§2)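 Log-phase cells plated at 5×10^3–6×10^3 per well for 24 h, then given graded compound concentrations in fresh medium for 72 h, five replicate wells. Medium replaced with medium containing 10% MTS, 30 min or more at 37 °C in dark; OD 490 nm read. IC50 by nonlinear regression; mean ± SD of at least three experiments.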

Experiment [6] relates to RKO. Kind of experiment: Induction of apoptosis in human RKO cells assessed as increase in cleaved PARP levels at 0.5 to 1 uM measured after 24 hrs by western blot assay. The experiment is classed as functional, cell-based. As to conditions: dose 0.5-1 µM. The gist of the method: as §1
Experiment [7] has as its system SW-620. Kind of experiment: Induction of cell cycle arrest in human SW-620 cells assessed as accumulation of cells in S phase at 1 uM measured after 24 hrs by PI staining based flow cytometry method (reference value: 46.12%). The class given is functional.
The subject of experiment [8] is RKO. Kind of experiment: Induction of cell cycle arrest in human RKO cells assessed as accumulation of cells in G1 phase at 1 uM measured after 24 hrs by PI staining based flow cytometry method (reference value: 39.54%). The experiment is classed as functional.
For experiment [9], the system named is SW-620. Kind of experiment: Induction of cell cycle arrest in human SW-620 cells assessed as accumulation of cells in G2 phase at 1 uM measured after 24 hrs by PI staining based flow cytometry method (reference value: 13.83%). The experiment is classed as functional.
Experiment [10] concerns RKO. Kind of experiment: Antiproliferative activity against human RKO cells assessed as cell viability measured after 72 hrs by MTS method. The experiment is classed as functional, cell-based. The method, boiled down: as §2
Experiment [11] addresses T1, Tubulin (Homo sapiens) (UniProt P68371+Q9H4B7+P0DPH7+P68366+Q13509+Q71U36+P04350+Q3ZCM7+P07437+P68363+Q9BQE3+Q6PEY2+Q13885+Q9BVA1+Q9BUF5). Kind of experiment: Inhibition of tubulin polymerization in human RKO cells assessed as fragmentation of microtubule at 1 uM measured 24 hrs by DAPI staining based immunoflourescence assay. The experiment is classed as cell-based. The gist of the method:
(§3)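 RKO cells on coverslips (2.5×10^5 per well) incubated overnight, then treated for 24 h at 0.5 or 1 μM, DMSO, or 1 μM comparators. Fixed in cold methanol 10 min, permeabilized with 0.25% Triton X-100, blocked in 1% BSA at 4 °C overnight. Stained with anti-β-tubulin (1:100, 2 h RT) and Alexa Fluor 594 secondary (1:500, 1 h), nuclei with DAPI; imaged by fluorescence microscopy.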

Experiment [12] relates to HUVEC. Kind of experiment: Anti-vascular activity against human HUVEC cells assessed as wound closure at 1 uM measured after 24 hrs by wound closure assay (reference value: 71.8%). The experiment is classed as functional.
Experiment [13] has as its system SW-620. Kind of experiment: Antitumour activity against human SW-620 cells xenografted in Athymic nude mouse assessed as decrease in tumour growth at 25 mg/kg per two days, po measured after 20 days. The experiment is classed as functional. On the set-up: scale not given: the % may be the effect or the level left. As to conditions: time 20 day. The method, boiled down: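 Nude mice inoculated s.c. in right armpit with 5×10^6 SW620 cells in 125 µL PBS; at about 100 mm³ randomized, n = 6. Dosed orally 25 mg/kg every 2 days for 20 days in DMSO:corn oil 1:9. Tumour volume (L×W²/2) and body weight measured every 2 days; inhibition from final tumour weight vs vehicle.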

The subject of experiment [14] is PANC-1. Kind of experiment: Induction of cell cycle arrest in human PANC-1 cells assessed as accumulation of cells in G1 phase at 1 uM measured after 24 hrs by PI staining based flow cytometry method (reference value: 31.35%). The class given is functional.
Experiment [15] deals with T1, Tubulin (Homo sapiens). Kind of experiment: Inhibition of tubulin polymerization in human RKO cells assessed as morphology changed to fusiform at 1 uM measured 24 hrs by DAPI staining based immunoflourescence assay. The class given is cell-based. Particulars: in the assay text read “changed to round from fusiform” for “changed to fusiform”. The method, boiled down: as §3

The subject of experiment [16] is RKO. Kind of experiment: Induction of apoptosis in human RKO cells assessed as necrotic cells at 1 uM measured after 24 hrs by PI/Annexin V staining based flow cytometry assay (reference value: 0.01%). The experiment is classed as functional.
Experiment [17] concerns RKO. Kind of experiment: Induction of cell cycle arrest in human RKO cells assessed as accumulation of cells in S phase at 1 uM measured after 24 hrs by PI staining based flow cytometry method (reference value: 49.66%). The experiment is classed as functional.
Experiment [18] deals with PANC-1. Kind of experiment: Induction of cell cycle arrest in human PANC-1 cells assessed as accumulation of cells in G2 phase at 1 uM measured after 24 hrs by PI staining based flow cytometry method (reference value: 3.63%). The experiment is classed as functional.
A further experiment concerns BT-474. Kind of experiment: Antiproliferative activity against human BT-474 cells assessed as cell viability measured after 72 hrs by MTS method. The class given is functional, cell-based. As to conditions: BT-474, 72 h. The method, boiled down: as §2
The test system of experiment [19] is SW-620. Kind of experiment: Induction of apoptosis in human SW-620 cells assessed as increase in cleaved PARP levels at 0.5 to 1 uM measured after 24 hrs by western blot assay. Particulars: dose 0.5-1 µM. The experiment is classed as functional, cell-based. The method, boiled down:
as §1

Experiment [20] has as its system PANC-1. Kind of experiment: Antiproliferative activity against human PANC-1 cells assessed as cell viability measured after 72 hrs by MTS method. As to conditions: PANC-1, 72 h. The experiment is classed as functional, cell-based. The method, boiled down:
as §2

Experiment [21] relates to SW-620. Kind of experiment: Induction of apoptosis in human SW-620 cells assessed as necrotic cells at 1 uM measured after 24 hrs by PI/Annexin V staining based flow cytometry assay (reference value: 0.03%). The class given is functional.
For experiment [22], the system named is SW-620. Kind of experiment: Induction of cell cycle arrest in human SW-620 cells assessed as reduction in Cyclin B1 expression at 0.5 to 1 uM measured after 24 hrs by western blot assay. The experiment is classed as functional, cell-based. As to conditions: dose 0.5-1 µM. The gist of the method: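 RKO or SW620 cells (4×10^5–5×10^5 per well) exposed to 0.5 or 1 μM or DMSO for 24 h. Lysed in SDS loading buffer, boiled, run on 8–15% SDS-PAGE and moved to PVDF. Blocked in 5% milk, probed overnight at 4 °C with anti-Cdc2 or anti-cyclin B1 (1:1000), β-actin as reference. HRP secondary and ECL detection. Done at least three times.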

As to `COc1ccc(S(=O)(=O)Nc2cccnc2Nc2ccc(O)cc2)cc1` [ABT-751], the Activity with PANC-1 [1] is listed as 33.13%; in the experiment with SW-620 [7], 44.45%; in the experiment on RKO [8], 0.98%; in the experiment on SW-620 [9], 17.69%; with HUVEC [12] it was 18%; in the experiment on SW-620 [13] it was 49.3%. The Activity stood at 31.44% with PANC-1 [14]; 0.1% in the experiment with RKO [16]; 46.23% in the experiment on RKO [17]; 64.83% in the experiment on PANC-1 [18]; 0.07% in the experiment with SW-620 [21]. Also, the result with RKO [2], in the experiment with SW-620 [5], in the experiment on RKO [6], in the experiment on SW-620 [19] and in the experiment on SW-620 [22] was Active. The IC50 was determined as 9200 nM in the experiment with HUVEC [3]; 738 nM with SGC-7901; 633 nM with RKO [10]; 8390 nM in the experiment with BT-474; 837 nM with PANC-1 [20]. In the experiment with SW-620 [4], the “fold change (FC)” value was found to be 1.8. The inhibition entry at Tubulin (Homo sapiens) [11] and on Tubulin (Homo sapiens) [15] was “Active” each time.

Turning to `COc1ccc(S(=O)(=O)Nc2cccnc2-c2ccc(C#N)c(F)c2)cc1`, the Activity came to 40.54% with PANC-1 [1]; 15.67% in the experiment with SW-620 [7]; 8.75% with RKO [8]; 76.28% in the experiment on SW-620 [9]; 20.1% in the experiment with HUVEC [12]; 53.6% in the experiment with SW-620 [13]. Also, the Activity with PANC-1 [14] is reported as 2.04%; in the experiment on RKO [16], 0.17%; in the experiment with RKO [17], 43.49%; in the experiment on PANC-1 [18] it was 28.01%; with SW-620 [21], 0.09%. Besides, the outcome in the experiment on RKO [2], with SW-620 [5], in the experiment on RKO [6], in the experiment with SW-620 [19] and in the experiment with SW-620 [22] was Active. The IC50 with HUVEC [3] is 8900 nM; in the experiment on SGC-7901, 617 nM; with RKO [10] it was 170 nM; in the experiment on BT-474, 1190 nM; with PANC-1 [20], 729 nM. Further, the “fold change (FC)” value in the experiment on SW-620 [4] was 1.5. Moreover, the inhibition entry at Tubulin (Homo sapiens) [11] and at Tubulin (Homo sapiens) [15] was “Active” each time.

As usually defined, the IC50 is the concentration that inhibits the measured activity by half.
